Test results taken from ChEMBL document CHEMBL4689842, “EUbOPEN Chemogenomics Library wave 1” (2021).

Test system: U2OS
Assay: Multiplex assay against U2OS
Format: toxicity, cell-based
Conditions: human
How it was run: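 Compound was added to live cells that had been stained at seeding with Hoechst33342, BioTracker Green Microtubule Cytoskeleton Dye, MitoTracker Red and Annexin V Alexa Fluor 680, and imaging followed on a CQ1 microscope at 37°C and 5% CO2. CellPathfinder machine-learning gating divided cells into Hoechst high-intensity objects or normal cells, normal cells into healthy, pyknosed or fragmented nuclei, and pyknosed cells into mitotic or apoptotic. Tubulin, mitochondrial-mass and membrane-permeability phenotypes are per cents of healthy-nucleus cells.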

[1] = 12 h, 1 µM, compound concentration 1 uM, replicate 1
[2] = 12 h, 1 µM, compound concentration 1 uM, replicate 2
[3] = 12 h, 10 µM, compound concentration 10 uM, replicate 1
[4] = 12 h, 10 µM, compound concentration 10 uM, replicate 2
[5] = 24 h, 1 µM, compound concentration 1 uM, replicate 1
[6] = 24 h, 1 µM, compound concentration 1 uM, replicate 2
[7] = 24 h, 10 µM, compound concentration 10 uM, replicate 1
[8] = 24 h, 10 µM, compound concentration 10 uM, replicate 2
[9] = 48 h, 1 µM, compound concentration 1 uM, replicate 1
[10] = 48 h, 1 µM, compound concentration 1 uM, replicate 2
[11] = 48 h, 10 µM, compound concentration 10 uM, replicate 1
[12] = 48 h, 10 µM, compound concentration 10 uM, replicate 2

## Cn1cc(-c2[nH]c3cc(NC(=O)[C@H](N)C4CCCCC4)cc4c3c2C=NNC4=O)cn1
[1]
  Population Apoptotic (%): 44%
  Population Fragmented Nuclei (%): 11%
  Population Healthy Nuclei (%): 76%
  Population Hoechst High Intensity Objects (%): 3%
  Population Membrane Permeable-Phenotype (%): 6%
  Population Mitochondria Different-Phenotype (%): 4%
  Population Mitotic Cells (%): 55%
  Population Normal (%): 96%
  Population Pyknosed Nuclei (%): 11%
  Population Tubulin-Different-Phenotype (%): 16%
  Total Cell Count: 123
[2]
  Population Apoptotic (%): 33%
  Population Fragmented Nuclei (%): 13%
  Population Healthy Nuclei (%): 72%
  Population Membrane Permeable-Phenotype (%): 4%
  Population Mitochondria Different-Phenotype (%): 7%
  Population Mitotic Cells (%): 66%
  Population Pyknosed Nuclei (%): 13%
  Population Tubulin-Different-Phenotype (%): 12%
  Total Cell Count: 51
[3]
  Population Apoptotic (%): 47%
  Population Fragmented Nuclei (%): 14%
  Population Healthy Nuclei (%): 60%
  Population Hoechst High Intensity Objects (%): 6%
  Population Membrane Permeable-Phenotype (%): 7%
  Population Mitochondria Different-Phenotype (%): 34%
  Population Mitotic Cells (%): 52%
  Population Normal (%): 93%
  Population Pyknosed Nuclei (%): 25%
  Population Tubulin-Different-Phenotype (%): 28%
  Total Cell Count: 247
[4]
  Population Apoptotic (%): 69%
  Population Fragmented Nuclei (%): 37%
  Population Healthy Nuclei (%): 42%
  Population Hoechst High Intensity Objects (%): 9%
  Population Membrane Permeable-Phenotype (%): 21%
  Population Mitochondria Different-Phenotype (%): 53%
  Population Mitotic Cells (%): 30%
  Population Normal (%): 90%
  Population Pyknosed Nuclei (%): 19%
  Population Tubulin-Different-Phenotype (%): 57%
  Total Cell Count: 91
[5]
  Population Apoptotic (%): 46%
  Population Fragmented Nuclei (%): 9%
  Population Healthy Nuclei (%): 80%
  Population Membrane Permeable-Phenotype (%): 5%
  Population Mitochondria Different-Phenotype (%): 3%
  Population Mitotic Cells (%): 53%
  Population Pyknosed Nuclei (%): 9%
  Population Tubulin-Different-Phenotype (%): 14%
  Total Cell Count: 121
[6]
  Population Apoptotic (%): 43%
  Population Fragmented Nuclei (%): 13%
  Population Healthy Nuclei (%): 70%
  Population Hoechst High Intensity Objects (%): 3%
  Population Membrane Permeable-Phenotype (%): 9%
  Population Mitochondria Different-Phenotype (%): 6%
  Population Mitotic Cells (%): 56%
  Population Normal (%): 96%
  Population Pyknosed Nuclei (%): 15%
  Population Tubulin-Different-Phenotype (%): 15%
  Total Cell Count: 52
[7]
  Population Apoptotic (%): 67%
  Population Fragmented Nuclei (%): 17%
  Population Healthy Nuclei (%): 43%
  Population Hoechst High Intensity Objects (%): 8%
  Population Membrane Permeable-Phenotype (%): 10%
  Population Mitochondria Different-Phenotype (%): 16%
  Population Mitotic Cells (%): 32%
  Population Normal (%): 91%
  Population Pyknosed Nuclei (%): 39%
  Population Tubulin-Different-Phenotype (%): 19%
  Total Cell Count: 293
[8]
  Population Apoptotic (%): 86%
  Population Fragmented Nuclei (%): 34%
  Population Healthy Nuclei (%): 29%
  Population Hoechst High Intensity Objects (%): 16%
  Population Membrane Permeable-Phenotype (%): 44%
  Population Mitochondria Different-Phenotype (%): 61%
  Population Mitotic Cells (%): 13%
  Population Normal (%): 83%
  Population Pyknosed Nuclei (%): 36%
  Population Tubulin-Different-Phenotype (%): 55%
  Total Cell Count: 106
[9]
  Population Apoptotic (%): 45%
  Population Fragmented Nuclei (%): 7%
  Population Healthy Nuclei (%): 81%
  Population Hoechst High Intensity Objects (%): 3%
  Population Membrane Permeable-Phenotype (%): 2%
  Population Mitochondria Different-Phenotype (%): 3%
  Population Mitotic Cells (%): 54%
  Population Normal (%): 96%
  Population Pyknosed Nuclei (%): 10%
  Population Tubulin-Different-Phenotype (%): 17%
  Total Cell Count: 124
[10]
  Population Apoptotic (%): 42%
  Population Fragmented Nuclei (%): 15%
  Population Healthy Nuclei (%): 55%
  Population Hoechst High Intensity Objects (%): 5%
  Population Membrane Permeable-Phenotype (%): 16%
  Population Mitochondria Different-Phenotype (%): 18%
  Population Mitotic Cells (%): 57%
  Population Normal (%): 94%
  Population Pyknosed Nuclei (%): 28%
  Population Tubulin-Different-Phenotype (%): 24%
  Total Cell Count: 56
[11]
  Population Apoptotic (%): 83%
  Population Fragmented Nuclei (%): 20%
  Population Healthy Nuclei (%): 31%
  Population Hoechst High Intensity Objects (%): 13%
  Population Membrane Permeable-Phenotype (%): 13%
  Population Mitochondria Different-Phenotype (%): 20%
  Population Mitotic Cells (%): 16%
  Population Normal (%): 86%
  Population Pyknosed Nuclei (%): 48%
  Population Tubulin-Different-Phenotype (%): 21%
  Total Cell Count: 395
[12]
  Population Apoptotic (%): 100%
  Population Fragmented Nuclei (%): 40%
  Population Hoechst High Intensity Objects (%): 20%
  Population Membrane Permeable-Phenotype (%): 66%
  Population Mitochondria Different-Phenotype (%): 61%
  Population Mitotic Cells (%): 0%
  Population Normal (%): 79%
  Population Pyknosed Nuclei (%): 28%
  Population Tubulin-Different-Phenotype (%): 77%
  Total Cell Count: 103

## CN1CCN(CCOc2cc(OC3CCOCC3)c3c(Nc4c(Cl)ccc5c4OCO5)ncnc3c2)CC1 [SARACATINIB]
[1]
  Population Apoptotic (%): 48%
  Population Fragmented Nuclei (%): 15%
  Population Healthy Nuclei (%): 69%
  Population Hoechst High Intensity Objects (%): 5%
  Population Membrane Permeable-Phenotype (%): 5%
  Population Mitochondria Different-Phenotype (%): 20%
  Population Mitotic Cells (%): 51%
  Population Normal (%): 94%
  Population Pyknosed Nuclei (%): 15%
  Population Tubulin-Different-Phenotype (%): 15%
  Total Cell Count: 138
[2]
  Population Apoptotic (%): 70%
  Population Fragmented Nuclei (%): 9%
  Population Healthy Nuclei (%): 72%
  Population Hoechst High Intensity Objects (%): 10%
  Population Membrane Permeable-Phenotype (%): 0%
  Population Mitochondria Different-Phenotype (%): 23%
  Population Mitotic Cells (%): 30%
  Population Normal (%): 90%
  Population Pyknosed Nuclei (%): 18%
  Population Tubulin-Different-Phenotype (%): 10%
[3]
  Population Apoptotic (%): 63%
  Population Fragmented Nuclei (%): 15%
  Population Healthy Nuclei (%): 57%
  Population Hoechst High Intensity Objects (%): 8%
  Population Membrane Permeable-Phenotype (%): 29%
  Population Mitochondria Different-Phenotype (%): 89%
  Population Mitotic Cells (%): 36%
  Population Normal (%): 91%
  Population Pyknosed Nuclei (%): 26%
  Population Tubulin-Different-Phenotype (%): 100%
  Total Cell Count: 184
[4]
  Population Apoptotic (%): 75%
  Population Fragmented Nuclei (%): 9%
  Population Healthy Nuclei (%): 71%
  Population Hoechst High Intensity Objects (%): 7%
  Population Membrane Permeable-Phenotype (%): 21%
  Population Mitochondria Different-Phenotype (%): 100%
  Population Mitotic Cells (%): 25%
  Population Normal (%): 92%
  Population Pyknosed Nuclei (%): 18%
  Total Cell Count: 60
[5]
  Population Apoptotic (%): 44%
  Population Healthy Nuclei (%): 71%
  Population Hoechst High Intensity Objects (%): 4%
  Population Membrane Permeable-Phenotype (%): 4%
  Population Mitochondria Different-Phenotype (%): 17%
  Population Mitotic Cells (%): 55%
  Population Normal (%): 95%
  Population Pyknosed Nuclei (%): 13%
  Population Tubulin-Different-Phenotype (%): 11%
  Total Cell Count: 139
[6]
  Population Apoptotic (%): 50%
  Population Fragmented Nuclei (%): 14%
  Population Healthy Nuclei (%): 67%
  Population Hoechst High Intensity Objects (%): 8%
  Population Membrane Permeable-Phenotype (%): 6%
  Population Mitochondria Different-Phenotype (%): 13%
  Population Mitotic Cells (%): 50%
  Population Normal (%): 91%
  Population Pyknosed Nuclei (%): 18%
  Population Tubulin-Different-Phenotype (%): 4%
[7]
  Population Apoptotic (%): 76%
  Population Fragmented Nuclei (%): 18%
  Population Healthy Nuclei (%): 60%
  Population Hoechst High Intensity Objects (%): 5%
  Population Membrane Permeable-Phenotype (%): 35%
  Population Mitochondria Different-Phenotype (%): 97%
  Population Mitotic Cells (%): 23%
  Population Normal (%): 94%
  Population Pyknosed Nuclei (%): 20%
  Population Tubulin-Different-Phenotype (%): 100%
  Total Cell Count: 224
[8]
  Population Apoptotic (%): 85%
  Population Fragmented Nuclei (%): 11%
  Population Healthy Nuclei (%): 54%
  Population Hoechst High Intensity Objects (%): 8%
  Population Membrane Permeable-Phenotype (%): 21%
  Population Mitochondria Different-Phenotype (%): 96%
  Population Mitotic Cells (%): 14%
  Population Normal (%): 91%
  Population Pyknosed Nuclei (%): 34%
  Population Tubulin-Different-Phenotype (%): 93%
  Total Cell Count: 70
[9]
  Population Apoptotic (%): 56%
  Population Fragmented Nuclei (%): 13%
  Population Healthy Nuclei (%): 67%
  Population Hoechst High Intensity Objects (%): 5%
  Population Membrane Permeable-Phenotype (%): 5%
  Population Mitochondria Different-Phenotype (%): 12%
  Population Mitotic Cells (%): 44%
  Population Normal (%): 94%
  Population Pyknosed Nuclei (%): 18%
  Population Tubulin-Different-Phenotype (%): 7%
[10]
  Population Apoptotic (%): 38%
  Population Fragmented Nuclei (%): 10%
  Population Healthy Nuclei (%): 73%
  Population Hoechst High Intensity Objects (%): 6%
  Population Membrane Permeable-Phenotype (%): 13%
  Population Mitochondria Different-Phenotype (%): 16%
  Population Mitotic Cells (%): 61%
  Population Normal (%): 93%
  Population Pyknosed Nuclei (%): 15%
  Population Tubulin-Different-Phenotype (%): 14%
[11]
  Population Apoptotic (%): 70%
  Population Fragmented Nuclei (%): 24%
  Population Healthy Nuclei (%): 36%
  Population Hoechst High Intensity Objects (%): 7%
  Population Membrane Permeable-Phenotype (%): 36%
  Population Mitochondria Different-Phenotype (%): 88%
  Population Mitotic Cells (%): 29%
  Population Normal (%): 92%
  Population Pyknosed Nuclei (%): 38%
  Population Tubulin-Different-Phenotype (%): 96%
  Total Cell Count: 278
[12]
  Population Apoptotic (%): 73%
  Population Fragmented Nuclei (%): 9%
  Population Healthy Nuclei (%): 53%
  Population Hoechst High Intensity Objects (%): 15%
  Population Membrane Permeable-Phenotype (%): 48%
  Population Mitochondria Different-Phenotype (%): 100%
  Population Mitotic Cells (%): 26%
  Population Normal (%): 84%
  Population Pyknosed Nuclei (%): 37%
  Population Tubulin-Different-Phenotype (%): 90%
  Total Cell Count: 89
